PGE2 EP2 inh: inhibitors of human EP2 prostaglandin E2 receptor; 260,000 tested, 0.52% active; inhibition, % at 25 µM; P43116; C6 glioma cells expressing human EP2, cAMP TR-FRET; cells stimulated with saturating PGE2;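 active = percent inhibition above 40 after rounding to a whole number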;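 note: rat C6 glioma host cells with rolipram phosphodiesterase inhibitor present; the protocol text gives 20 µM as final concentration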
NPY Y2 blocker: NPY-Y2 (human) receptor antagonism | P49146 | NPY-Y2 expressing cells, antagonist mode | inhibition, % at 2.7 µM | 140,000 tested, 0.99% active; in the data active = inhibition above about 17%;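 note: 0% = vehicle with agonist challenge and 100% = reference antagonist with challenge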
Target sequence (P49146 whole entry, looked up): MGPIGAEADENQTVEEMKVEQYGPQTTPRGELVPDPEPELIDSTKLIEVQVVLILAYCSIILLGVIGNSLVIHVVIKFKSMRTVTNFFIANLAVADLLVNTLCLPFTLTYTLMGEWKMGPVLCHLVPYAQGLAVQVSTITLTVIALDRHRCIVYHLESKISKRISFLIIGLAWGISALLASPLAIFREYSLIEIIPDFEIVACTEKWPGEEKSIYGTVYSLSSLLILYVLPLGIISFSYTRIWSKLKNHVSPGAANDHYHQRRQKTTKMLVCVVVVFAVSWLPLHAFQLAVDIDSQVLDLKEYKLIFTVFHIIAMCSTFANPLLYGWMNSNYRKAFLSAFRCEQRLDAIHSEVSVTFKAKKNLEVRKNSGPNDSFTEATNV
NPY1 pot ag: human NPY-Y1 potentiation or agonism, primary screen | P25929 | NPY-Y1 expressing cells, potentiator/agonist activation | activation, % at 3.6 µM | 220,000 tested, 0.37% active | AID 1304; in the data active = activation above about 33%, passing the limit was not always enough;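 note: cells stimulated with NPY at EC10 then isoproterenol at EC100; 0% = low agonist plus stimulus and 100% = saturating agonist plus stimulus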
EP2 mod: modulators of human EP2 prostaglandin E2 receptor | EP2-expressing cells, cAMP HTRF FRET, PGE2 co-stimulation | induction, % at 25 µM | AID 940 | 260,000 tested, 0.83% active;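 active = compounds whose cAMP rise, as percent of the full-agonist control response, exceeds 60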;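 note: rat C6 glioma line stably carrying human EP2 under a CMV promoter; the protocol text gives 20 µM as final concentration; 100% = response of wells given 1 µM PGE2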
NPY2 pot ag: potentiates or activates human NPY-Y2 receptor; AID 1359; P49146; activation, % at 3.6 µM; cells expressing NPY-Y2, potentiator/agonist read-out; 220,000 tested, 0.45% active; in the data active = activation above about 27%;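 note: cells stimulated with NPY near EC25 plus isoproterenol at EC100; 0% = vehicle plus submaximal agonist and 100% = vehicle plus saturating agonist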
NPY Y1 blocker: blocks the human neuropeptide Y Y1 receptor | HEK293-CNG Y1 cells, membrane potential fluorescence; NPY at EC95, then isoproterenol | 200,000 tested, 1% active | P25929 | AID 1040 | inhibition, % at 3.6 µM;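 active = inhibition above the campaign mean inhibition of all tested compounds plus 3 SD, cut at about 20% in these data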;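 note: 0% = DMSO wells given NPY plus isoproterenol and 100% = isoproterenol alone without NPY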
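material = HEK293 cells with Y1 receptor plus CNG channel | also added = NPY 25 nM then isoproterenol 1 µM plus Ro 20-1724 25 µM | schedule = dye 3 h, compound 60 min room temperature, stimulation 45 min | measured by = membrane potential fluorescence | benchmarks = high control isoproterenol alone, low control NPY with isoproterenol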
EP2 confirm: human EP2 receptor cAMP induction, negative in counter-screens | shares compounds with EP2 mod | C6 glioma EP2 cells, cAMP HTRF induction; plus low (about EC15) PGE2 agonist | calls only at 20 µM (by protocol) | 1,300 tested, 47% active;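 active = cAMP induction above 50% in the main assay while under 30% in all four parallel counter assays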;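 note: rat C6 glioma cells stably expressing human EP2 receptor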
An asterisk follows results filed as active; i = inactive; · = no result shown; + = active, no number. The list is not random: actives were taken first. Their share in the collection is about 2.8%.

SMILES	PGE2 EP2 inh	NPY Y2 blocker	NPY1 pot ag	EP2 mod	NPY2 pot ag	NPY Y1 blocker	EP2 confirm
CN(C)C(=O)CNc1n[nH]c(=S)[nH]c1=O	27.9	·	4.2	-4.0	-5.6	·	·
FC(F)(F)c1cccc(-c2nc3nc(Cl)c(Cl)nc3[nH]2)c1	11.2	·	21.2	12.4	39.7	·	·
COC(=O)c1ccccc1NC(=O)c1ccc(COc2ccc3c(c2)CCC3)cc1	7.8	9.4	-11.2	21.0	5.0	0.2	·
COC(=O)c1c(NC(=O)c2cccc(Cl)c2)sc(C(=O)Nc2cccc(OC)c2)c1C	7.7	·	·	-9.8	·	·	·
COc1ccccc1CNc1cc(C)ccc1C	22.5	3.0	-0.3	66.1*	-8.8	4.6	i
COc1cc(/C=C/c2ccc3cccc([N+](=O)[O-])c3n2)ccc1OCC(=O)O	3.9	·	-5.6	73.3*	1.9	-1.8	+
COc1ccc(CCNC(=O)CSc2nc(O)cc(=O)[nH]2)cc1OC	8.8	·	-20.8	-30.5	-5.3	·	·
COc1ccccc1N(CC(=O)Nc1cccc(C(F)(F)F)c1)S(C)(=O)=O	6.3	·	2.0	-28.0	-31.6	0.2	·
CCCCOc1ccccc1Cn1c(=O)oc2ccccc21	7.8	2.4	-0.7	62.2*	4.5	13.4	+
COc1ccc2ccc(OC)c(C3C(C#N)=C(N)Oc4n[nH]c(C)c43)c2c1 (centres undefined)	6.3	·	·	0.7	·	·	·
COc1cccc(C2/C(=C(/O)c3ccc(OC)c(OC)c3)C(=O)C(=O)N2C)c1 (centres undefined)	13.3	·	·	9.2	·	·	·
CCOC(=O)c1c(NC(=O)c2ccoc2C)sc(C)c1C	17.1	5.5	-29.9	76.9*	-8.8	4.2	i
COc1ccc(Cl)cc1NC(=O)CSc1nnc2n(Cc3ccc(F)cc3)c3ccccc3n12	13.1	·	·	-0.4	·	·	·
O=C(O)c1cccc(S(=O)(=O)N2CCC3(CC2)Nc2ccccc2-n2cccc23)c1	·	·	·	9.0	·	·	·
N#CN=C1SCCS1	13.4	-2.0	1.3	65.6*	14.0	-2.0	i
N#Cc1cc2cc3c(cc2nc1SCC(=O)Nc1cccc2ccccc12)OCCO3	23.5	·	·	47.5	·	·	·
Cc1cccc2cc(CN(CCCO)C(c3nnnn3C(C)(C)C)C(C)C)c(=O)[nH]c12 (centres undefined)	14.8	·	·	-12.8	·	·	·
O=C(O)c1ccccc1-c1ccccc1C(=O)c1ccccc1	15.6	·	·	-66.5	·	·	·
O=C(O)/C=C/c1ccccc1Oc1ccc(Cl)cc1Cl	3.6	·	-19.6	87.3*	2.0	4.2	+
CCCCCCn1c(COc2ccccc2F)nnc1SCC(=O)N1c2ccccc2NC(=O)C1(C)C	11.0	4.6	-0.8	64.3*	-12.7	10.0	i
CC1(c2cc([N+](=O)[O-])cc([N+](=O)[O-])c2)CC(C)(C)N(C(=O)c2ccccc2)c2ccccc21 (centres undefined)	10.2	-0.5	14.2	74.1*	17.5	-3.1	i
CCOc1ccccc1NC(=O)c1ccccc1-c1nc(-c2ccccc2)no1	7.9	17.8*	-79.9	66.3*	-40.3	25.5*	i
CCc1nnc2n1N=C(c1ccc(-c3cc(Cl)ccc3Cl)o1)CS2	0.7	3.3	-16.4	68.3*	-0.6	1.7	+
c1ccc(Cn2nc(-c3ccccc3)nc2-c2ccccc2)cc1	4.9	6.7	-0.5	44.7	-6.6	18.9	·
O=c1cc(-c2ccc(Cl)cc2)oc2ccc(Cl)cc12	4.4	·	·	-4.3	·	·	·
SMILES	PGE2 EP2 inh	NPY Y2 blocker	NPY1 pot ag	EP2 mod	NPY2 pot ag	NPY Y1 blocker	EP2 confirm
CS(=O)(=O)N1CCC[C@H]1Cn1nc(-c2ccc(F)cc2)ccc1=O	·	·	·	-17.1	·	·	·
CC1CCN(C(c2ccccc2)c2nnnn2C2CCCCC2)CC1 (centres undefined)	11.8	·	·	27.8	·	·	·
COc1ccc(OC)c(-c2cnc(OC(C)(C)C)nc2OC(C)(C)C)c1	7.8	11.6	18.9	69.8*	-0.4	0.4	i
COc1ccc2[nH]c(=O)c(CN(Cc3cccs3)Cc3nnnn3Cc3ccc(F)cc3)cc2c1	13.0	·	·	-9.3	·	·	·
COc1ccc(S(=O)(=O)N(Cc2cccs2)C2CCCC2)cc1	4.8	8.3	-4.9	80.6*	-16.1	5.8	+
Cc1nnc(SCC(=O)O)n1N	11.4	·	·	-25.0	·	·	·
CCCOc1ccc(Cl)cc1CNc1ccccc1	2.1	·	-4.9	73.0*	-24.9	9.8	+
CCc1ccc(NC(=O)CSc2nnc(-c3ccoc3C)n2CC2CCCO2)cc1 (centres undefined)	6.6	·	·	11.3	·	·	·
Cn1c(C(=O)N2CCCc3ccccc32)cc2sccc21	9.1	4.6	8.7	65.8*	-8.3	5.5	+
CC(C)n1c(=O)oc2cc(S(=O)(=O)N3CCCC(CN4CCCC4)C3)ccc21 (centres undefined)	5.0	·	·	-30.9	·	·	·
c1cc2c3c(cccc3c1)-c1nc3c(ccc4nsnc43)nc1-2	13.3	·	·	-11.0	·	·	·
CCOC(=O)C(C)(C)Sc1nnc(COc2cccc3ccccc23)n1CC	11.3	·	·	-41.2	·	·	·
C=CCSc1ncnc2sc(C)c(C)c12	2.9	5.3	-6.5	55.3	-2.9	5.5	i
CCOCC(=O)Nc1cc(C(F)(F)F)ccc1Oc1cccc(Br)c1	11.3	8.5	-5.4	65.2*	-0.2	8.1	+
c1ccc(CCc2cccnc2)nc1	12.5	·	·	74.4*	·	·	i
CN(CC(=O)Nc1ccccc1Oc1ccccc1)Cc1ccccc1F	4.1	6.4	-24.0	66.8*	-8.2	1.9	+
Cc1cc(N2CCCCC2)nc(SCC(=O)c2ccccc2)n1	5.3	5.1	-7.2	13.5	-8.9	4.3	·
COc1ccc(-c2cc(C(F)F)n3ncc(C(=O)N4CCCCC4C)c3n2)cc1 (centres undefined)	15.6	·	·	-83.8	·	·	·
O=C(CSc1ncnc2c1oc1ccccc12)Nc1ccccc1C(F)(F)F	11.2	7.9	-17.0	79.2*	3.3	1.9	i
O=C(O)c1ccc(CNCc2cccc(Cl)c2Cl)cc1	6.9	1.5	21.3	68.2*	8.5	-4.5	i
CC(C)NC(=S)N/N=C1\CCCCC1C1CCCCC1 (centres undefined)	-0.3	5.5	10.3	80.5*	10.3	-4.8	+
COC(=O)C1C(c2ccccc2)C(C(=O)OCc2ccco2)C1c1ccccc1 (centres undefined)	7.8	36.8*	-69.6	67.7*	-15.7	37.4*	i
